The target of data set [1] is NAD(P)H dehydrogenase [quinone] 1 (Homo sapiens) (UniProt P15559). Briefly: Substrate activity at recombinant human NQO1 assessed as induction of DNA damage at 10 uM treated post NAC addition and measured after 2 hrs by propidium iodide staining based laser scanning confocal microscopic analysis. The gist of the method: (§1)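 Comet assay in A549/Taxol cells exposed 2 h to compound (10 µM) or 2 mM H2O2, with or without DIC or NAC pretreatment; comet tail lengths measured in arbitrary units.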
Chain of NAD(P)H dehydrogenase [quinone] 1 (Homo sapiens) (P15559 whole entry): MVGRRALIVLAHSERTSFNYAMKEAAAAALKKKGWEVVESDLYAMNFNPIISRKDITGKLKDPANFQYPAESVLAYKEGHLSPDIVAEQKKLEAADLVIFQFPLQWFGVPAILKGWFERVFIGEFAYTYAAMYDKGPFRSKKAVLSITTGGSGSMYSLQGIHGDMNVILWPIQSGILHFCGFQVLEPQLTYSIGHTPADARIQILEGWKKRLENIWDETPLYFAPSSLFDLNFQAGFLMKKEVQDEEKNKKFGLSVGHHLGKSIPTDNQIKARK

Data set [2] has the same target. Briefly: Substrate activity at recombinant human NQO1 assessed as reduction in PARP-1 hyperactivation by measuring depletion of NAD+ level at 10 uM measured up to 300 mins in presence of PARP-1 inhibitor 3-AB. In a few lines:
(§2)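 A549/Taxol cells exposed to compound (10 µM) with or without 25 mM 3-aminobenzamide, harvested at indicated times; PAR by Western blot and intracellular ATP and NAD+ levels measured.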

Data set [3] is described as follows: Hepatotoxicity in nude mouse xenografted with human A549/TR cells expressing NQO1 assessed as albumin level at 15 to 30 mg/kg, iv treated every other day for 3 weeks by hematoxylin and eosin staining based optical microscopic analysis. The following applies: in vivo, 504 h. It counts as toxicity, organism-based. The gist of the method: (§3)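 Nude mice bearing A549/Taxol xenografts given saline, 15 or 30 mg/kg by tail-vein injection every other day, or Taxol 2 mg/kg, for 3 weeks. Mice then euthanized. Major organs examined by H&E staining. Blood collected for biochemistry: TP, ALB, GLB, AST, BUN, LDH.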
In general terms: Xenograft models place foreign cells or tissue in a host animal.

Data set [4] deals with A549/TR. Briefly: Antitumor activity against human A549/TR cells expressing NQO1 xenografted in nude mouse assessed as tumor volume at 15 m/kg, iv treated every other day for 3 weeks measured every day relative to control. It counts as functional. The gist of the method:
(§4)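 A549/Taxol tumor-bearing nude mice dosed by tail-vein injection every other day for three weeks (15 or 30 mg/kg; Taxol reference 2 mg/kg; vehicle controls). Tumor volume followed over treatment, tumors weighed at end, body weight monitored. Tumor sections stained with H&E for necrosis and karyorrhexis.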

The test system of data set [5] is A549/TR. Description: Induction of apoptosis in human A549/TR cells expressing NQO1 assessed as necrotic cells at 10 uM treated post DIC addition and measured after 24 hrs by Annexin V-FITC/propidium iodide based flow cytometric analysis (reference value: 3.91%). It counts as functional. The gist of the method:
(§5)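 A549/Taxol cells exposed 24 h to 1, 5 or 10 µM. The 10 µM arms included pretreatment with 50 µM dicoumarol or 10 mM N-acetylcysteine. Cells stained with Annexin V-FITC and propidium iodide, and populations quantified by flow cytometry.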
(A flow cytometer gives signals particle by particle.)

The subject of data set [6] is A549/TR. Briefly: Antitumor activity against human A549/TR cells expressing NQO1 xenografted in nude mouse assessed as increase in karyprrhexis at 15 to 30 mg/kg, iv treated every other day for 3 weeks by hematoxylin and eosin staining based optical microscopic analysis. It counts as functional, organism-based. In a few lines:
as §4

In data set [7] the target is NAD(P)H dehydrogenase [quinone] 1 (Homo sapiens) (UniProt P15559). Description: Substrate activity at recombinant human NQO1 assessed as reduction in PARP-1 hyperactivation by measuring PAR accumulation at 10 uM by western blot analysis. The gist of the method: (§6)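 A549/Taxol cells treated with compound at 10 µM, with or without 50 µM DIC or 10 mM NAC pretreatment, harvested at indicated times; PAR formation by Western blot, plus intracellular ATP and NAD+ levels.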
Background: In western blotting, separated proteins are transferred to a membrane and probed.

The target is the same in data set [8]. Description: Substrate activity at NAC pretreated recombinant human NQO1 assessed as reduction in PARP-1 hyperactivation by measuring PAR accumulation at 10 uM treated for 10 mins measured after 60 mins by western blot analysis. In a few lines: as §6
The test system of data set [9] is A549/TR. Briefly: Cytotoxicity against human A549/TR cells expressing NQO1 assessed as reduction in cell viability in presence of DIC and measured after 72 hrs by MTT assay. In kind it is functional, cell-based. In a few lines:
(§7)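 MTT viability assay. Cells seeded at 1 x 10^4 cells/mL and attached overnight. Exposed to compound at 1–100 µM for 4 h, then medium replaced. Incubated 72 h at 37 °C, 5% CO2. MTT added for 4 h, formazan dissolved in DMSO, absorbance read at 560 nm. IC50 determined from at least three technical replicates. For DIC/NAC lines, A549/Taxol cells pretreated with 50 µM dicoumarol or 10 mM N-acetylcysteine.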

For data set [10], the target named is NAD(P)H dehydrogenase [quinone] 1 (Homo sapiens) (UniProt P15559). Briefly: Substrate activity at recombinant human NQO1 assessed as ROS generation by measuring umol of cytochrome c utilized per umol of enzyme at 10 uM co-incubated with DIC measured at 2 secs interval for 5 mins in presence of NADPH.
Data set [11] shares this target. Briefly: Substrate activity at recombinant human NQO1 assessed as induction of ROS generation at 1 to 10 uM treated post DIC addition and measured after 3 hrs by DCF-DA staining based fluorescence laser scanning confocal microscopic analysis. The gist of the method: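 A549/Taxol cells seeded at 1 x 10^6 per well, grown 24 h, treated with compound at 1 and 10 µM for 3 h (± pretreatment with 50 µM DIC or 10 mM NAC), loaded with 10 µM DCFH-DA 30 min at 37 °C, fixed in 4% formaldehyde 20 min, PBS washed, imaged by laser scanning confocal microscopy.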

Data set [12] has the same target. Briefly: Substrate activity at recombinant human NQO1 assessed as induction of DNA damage at 10 uM treated post DIC addition and measured after 2 hrs by propidium iodide staining based laser scanning confocal microscopic analysis. The gist of the method: as §1
For data set [13] the target is unchanged. Briefly: Substrate activity at recombinant human NQO1 assessed as reduction in PARP-1 hyperactivation by measuring PAR accumulation at 10 uM after 60 mins by western blot analysis. The gist of the method: as §6
Data set [14] has the same target. Briefly: Substrate activity at recombinant human NQO1 assessed as reduction in PARP-1 hyperactivation by measuring PAR accumulation at 10 uM in presence of PARP-1 inhibitor 3-AB by western blot analysis. The gist of the method: as §2
For data set [15], the system named is A549/TR. Briefly: Cytotoxicity against human A549/TR cells expressing NQO1 assessed as reduction in cell viability in presence of NAC and measured after 72 hrs by MTT assay. It counts as functional, cell-based. The gist of the method: as §7
Another data set concerns MCF7. Description: Cytotoxicity against human MCF7 cells expressing NQO1 assessed as reduction in cell viability after 72 hrs by MTT assay. The settings on record: MCF7, 72 h. In kind it is functional, cell-based. In a few lines:
as §7

A short description of data set [16]: Toxicity in nude mouse xenografted with human A549/TR cells expressing NQO1 assessed as effect on body weight at 15 to 30 mg/kg, iv treated every other day for 3 weeks measured every day. The following applies: in vivo, 504 h. In kind it is organism-based. The gist of the method: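 Tumor-bearing nude mice (A549/Taxol xenograft) injected iv via tail vein at 15 or 30 mg/kg every other day for 3 weeks, vehicle as control; body weight tracked over the treatment period.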

In data set [17] the test system is A549/TR. Description: Induction of apoptosis in human A549/TR cells expressing NQO1 assessed as early apoptotic cells at 5 uM after 24 hrs by Annexin V-FITC/propidium iodide based flow cytometric analysis (reference value: 0.43%). In kind it is functional. In a few lines: as §5
For data set [18], the system named is A549/TR. Description: Induction of apoptosis in human A549/TR cells expressing NQO1 assessed as late apoptotic cells at 5 uM after 24 hrs by Annexin V-FITC/propidium iodide based flow cytometric analysis (reference value: 2.49%). It counts as functional. The gist of the method: as §5
Data set [19] concerns the target NAD(P)H dehydrogenase [quinone] 1 (Homo sapiens) (UniProt P15559). Briefly: Substrate activity at recombinant human NQO1 assessed as ROS generation by measuring umol of cytochrome c utilized per umol of enzyme at 10 uM measured at 2 secs interval for 5 mins in presence of NADPH.
A short description of data set [20]: Hepatotoxicity in nude mouse xenografted with human A549/TR cells expressing NQO1 assessed as globulin level at 15 to 30 mg/kg, iv treated every other day for 3 weeks by hematoxylin and eosin staining based optical microscopic analysis. The following applies: in vivo, 504 h. It counts as toxicity, organism-based. The gist of the method:
as §3

Calls of active or inactive are those of the source. No cut-off for these calls is given here.

A word on the T/C: it is the ratio of treated to control. The IC50 is the concentration that gives 50% inhibition. `N#Cc1nc2c(nc1C#N)-c1cc(F)c(F)cc1C2=O`: the result in [1], in data set [2], in [8], in data set [10], in data set [11] and in data set [12] was inactive. Also, the result in data set [13] and in data set [14] was inactive. The Activity entry is “Non-Toxic” in data set [3]; 14.62% in the data set with A549/TR [5]; “Non-Toxic” in data set [16]; 33.6% in the data set with A549/TR [17]; 9.28% in the data set with A549/TR [18]; 1210 µmol/min in data set [19]. For the same compound, the Activity result in data set [20] is listed as “Non-Toxic”. Besides, in the data set on A549/TR [4], the T/C is 62.1%. The result (in the data set on A549/TR [6]; in [7]) was Active. Also, the IC50 with A549/TR [9] was found to be 25.6 µM; in the data set on A549/TR [15], 33.2 µM; with MCF7, 1.3 µM.
